From PubChem
Sampled rows, rich in hits. Any-hit rate of the full collection: about 2.7%.
sdo1 growth – compounds rescuing growth of sdo1-depleted yeast, bone marrow failure model; S. cerevisiae sdo1-depleted JHY4D growth rescue, OD600 30 h; stronger effect = higher value; pdr5 snq2 efflux-pump mutant strain; z-score at 10 µM; 140,000 compounds, 0.21% hits; AID 817;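 active = z-score above 3 at both the 24 hr and the 30 hr optical density reads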;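 also: z-score against mean and SD of all compound wells on the same plate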
Yeast growth inh – yeast BB579 growth reduction in restrictive medium; inhibition, % at 10 µM; S. cerevisiae BB579 growth, OD615, 48 h; AID 804; 140,000 compounds, 0.51% hits;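 active = inhibition above a set limit, 3 SD over the mean compound inhibition, cut at about 44% in these data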
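Assay system – yeast BB579 (DeaD) · Dosing – single compound dose of 10 µM, 0.25% DMSO final · Detection – OD615 turbidity measurement · Buffer or medium – CSMM-D restrictive synthetic medium containing dextrose (glucose) · Benchmarks – positive control amphotericin B 10 µg/mL · Incubation – 48 h exposure, 30 °C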
RAM network inh – blocks the yeast RAM network | inhibition, % at 50 µM | 190,000 compounds, 1.8% hits | S. cerevisiae dse1pr::URA3 reporter, 5-FOA growth OD615, 2 d; analog-sensitive cbk1-as2 kinase mutant strain | AID 868;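 active = inhibition above a set limit, 3 SD over mean compound inhibition, cut at about 8.4% in these data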;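 also: 0% = DMSO-only wells with no growth and 100% = 10 µM 1-NA-PP1 full growth; inhibition rescues growth on 5-FOA so higher OD means more RAM inhibition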
Yeast lifespan up – extends the lifespan of yeast; AID 775; S. cerevisiae growth with nicotinamide, OD615; deaD strain in restrictive glucose medium; 130,000 compounds, 0.68% hits; inhibition of the nicotinamide effect, % at 10 µM;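 active = inhibition above a set limit, placed 3 SD over the median of all compounds, cut at about 26% in these data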;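 also: 0% = nicotinamide-treated wells and 100% = cells grown without nicotinamide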
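Test system – modified budding yeast, DeaD strain · Compound – single dose 10 µM compound, 0.25% DMSO · Times – culture preincubation 4 h, compound exposure 48 h, both 30 °C · Detection – optical density (absorbance) at 615 nm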
sdo1 rescue conf – SDO1-depleted yeast growth rescue confirmation; S. cerevisiae JHY4D (SDO1-depleted) growth rescue, OD600, 30 h; stronger effect = higher value; efflux-deficient strain, SNQ2 and PDR5 mutated; shares compounds with sdo1 growth; 440 compounds, 44% hits; OD recovery (test concentration not listed);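 active = yeast growth recovered at 30 hours, either rising with dose fitted slope above 0.001 or with average optical density gain above 0.07, some results past the limit were not filed as active; inactive = growth falling with dose or no effect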;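 also: gain in OD600 from 0 h to 30 h averaged across all seven doses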
Numbers without * were called inactive; x = no result shown.

SMILES	sdo1 growth	Yeast growth inh	RAM network inh	Yeast lifespan up	sdo1 rescue conf
O=c1ccc(OCCOc2ccccc2)nn1-c1ccccc1	12*	-15	1	-6	0.082*
CCn1cc(S(=O)(=O)c2ccc(C)cc2)[nH]c1=O	x	x	2	x	x
CC(=O)C1=C(C)NC(SCC(=O)c2ccc(F)cc2)=C(C#N)C1c1ccco1 (stereo not drawn)	-1.5	-10	6	-13	x
Cc1ccc(/C(O)=C2\C(=O)C(=O)N(CC(C)O)C2c2cccc(F)c2)cc1 (stereo not drawn)	2.6	-40	6	-10	0.065
COc1cc(NC(=S)NC(=O)c2ccccc2F)ccc1NC(=O)c1ccco1	2.2	-19	2	4	0.07
CCOC(=O)c1sc2nc3n(c(=O)c2c1C)CCC(C)CC3 (stereo not drawn)	4*	-14	2	-18	0.065
COc1ccc(/C=N/NC(=S)NC2CCS(=O)(=O)C2)cc1 (stereo not drawn)	11*	-20	1	-1	0.062
CCn1c(Cc2cccs2)nnc1SCC(=O)NC(C)(C)C	x	x	0	x	x
C#CCNC(=O)C1=C[C@@H](c2csc3ccccc23)C[C@@H](OCc2ccc(CO)cc2)O1	x	x	4	x	x
Cc1nc2ncnn2c(C)c1CCC(=O)N1CCOCC1	5.1*	-15	3	-9	0.098*
COc1ccc(NC(=O)CSc2nc(N3CCCCC3)nc(N3CCCCC3)n2)cc1	1.1	-48	5	-18	0.084*
COc1ccc(CNC(=O)c2cc(-c3ccc(OC)c(OC)c3)on2)cc1	8.7*	-28	0	-7	0.047
CC(=O)NCC(=O)OCC(=O)c1ccc(C)c(C)c1	0.89	12	1	-1	x
O=C(NCc1ccccc1Cl)c1ccccc1CCc1ccccc1	7.1*	-29	6	32*	0.082*
CCc1ccc(OCC(=O)NC(C)C)cc1	x	x	-1	x	x
CCCCN(CCCC)C(=O)C[n+]1cccc(/C=N/O)c1	x	x	6	x	x
COc1ccc(NC(=O)CSc2nccc(C)n2)cc1	1.9	-29	1	-20	0.036
CCC1CCCCN1C(=S)Nc1cccc(S(=O)(=O)N(C)C)c1 (stereo not drawn)	x	x	2	x	x
Cc1cc(NS(=O)(=O)c2ccc(NC(=S)NC(=O)c3ccccc3)cc2)no1	2.1	7	1	7	0.069
COCCn1c(SCc2cc(=O)n3cc(C)ccc3n2)nc2ccccc2c1=O	x	x	2	x	x
O=C(c1ccco1)N1N=C(c2ccc(Br)cc2)CC1(O)C(F)(F)F (stereo not drawn)	x	x	1	x	x
COc1cc([N+](=O)[O-])ccc1NC(=S)NC(=O)CC(C)(C)C	x	x	6	x	x
COc1cc2c(cc1OC)CN(CC(=O)NC(=O)NC1CCCCC1)CC2	x	x	2	x	x
N#CCCN(C(=O)Nc1ccc(Cl)c(Cl)c1)c1ccccc1	-0.53	-12	1	-6	x
CCOc1cc(CN2CCC(CO)(Cc3cccc(C(F)(F)F)c3)CC2)ccc1OC	x	x	1	x	x
SMILES	sdo1 growth	Yeast growth inh	RAM network inh	Yeast lifespan up	sdo1 rescue conf
N#Cc1ccc(-c2ccc(F)cc2)nc1SCC(=O)Nc1sc2c(c1C#N)CCC2	1.8	-29	6	-23	0.064
O=C(C1CCCCC1)N(Cc1ccccc1)c1ccccn1	11*	-25	1	3	0.078*
NC(=O)c1ccccc1-c1nc(-c2ccccc2)no1	11*	-13	2	-6	0.055
O=C(NCCN=C1NS(=O)(=O)c2ccccc21)c1ccco1	3.8*	-14	2	-16	0.085*
CC(C)NC(=O)CSCc1cccc(Br)c1	5.2*	-57	1	-7	0.064
COc1ccc(N=Cc2c(O)ccc3ccccc23)cc1	x	x	-2	x	x
Cn1nnnc1SCC(=O)NC1CCCCC1	2	-19	1	-12	0.047
COc1ccc(CNc2nc(NCc3ccc(OC)cc3)n(C(C)=O)n2)cc1	-0.97	-13	5	-2	x
O=S(=O)(c1ccccc1)N1CCN=C1SCc1ccc(Cl)cc1	x	x	1	x	x
c1ccc(CSc2nnc(Cc3ccccc3)o2)cc1	x	x	1	x	x
COc1ccc(C(=O)OCC(=O)Nc2cc(C)c(C)cc2[N+](=O)[O-])cc1	2.3	-30	6	0	0.043
CCN(CC)CCCNC(=O)c1sc2nc(-c3ccc(F)cc3)cn2c1C	3.6*	7	0	-10	0.083*
